For seven compounds, MIC results are on record in ChEMBL document CHEMBL1131139, “Synthesis and antibacterial activity of ketolides (6-O-methyl-3-oxoerythromycin derivatives): a new class of antibacterials highly potent against macrolide-resistant and -susceptible respiratory pathogens” (1998).

Values after ≈ are worked out from the molar mass of the structure shown.

Holding throughout (assay type): functional
In test [1] the test system is Streptococcus pneumoniae. In words: In vitro inhibitory activity against Streptococcus pneumoniae (032UC1). The method, boiled down: (§1)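 Two-fold agar dilution on Mueller-Hinton agar (pH 7.4). Inoculum from overnight plate cultures suspended in Mueller-Hinton broth, adjusted to 10^9 CFU/mL, diluted 1:200 and spotted by multipoint inoculator at about 10^4 CFU/spot. Plates incubated 37 °C for 20 h. MIC taken as lowest concentration with no visible growth.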

For test [2], the system named is Streptococcus pneumoniae. The test can be described thus: In vitro inhibitory activity against Streptococcus pneumoniae (EryRi 030SJ5i). The method, boiled down: as §1
Test [3] concerns Staphylococcus aureus. In words: In vitro inhibitory activity against Staphylococcus aureus (011UC4). The method, boiled down: as §1
The subject of test [4] is Haemophilus influenzae. The test can be described thus: In vitro inhibitory activity against Haemophilus influenzae (351HT3). In short, it runs like this: as §1
For test [5], the system named is Staphylococcus aureus. The test can be described thus: In vitro inhibitory activity against Staphylococcus aureus (EryRi 011GO25i). The method, boiled down: as §1
Test [6] has as its system Streptococcus pneumoniae. The test can be described thus: In vitro inhibitory activity against Streptococcus pneumoniae (EryRc 030SJ1). In short, it runs like this:
as §1

Test [7] relates to Haemophilus influenzae. The test can be described thus: In vitro inhibitory activity against Haemophilus influenzae (351CB12). In short, it runs like this: as §1
In the next test the test system is Streptococcus pyogenes. The test can be described thus: In vitro inhibitory activity against Streptococcus pyogenes (02A1UC1). The method, boiled down:
as §1

For test [8], the system named is Staphylococcus aureus. The test can be described thus: In vitro inhibitory activity against Staphylococcus aureus (EryRc 011CB20). In short, it runs like this: as §1
The subject of test [9] is Staphylococcus epidermidis. In words: In vitro inhibitory activity against Staphylococcus epidermidis (EryRi 012GO11i). In short, it runs like this:
as §1

A further test has as its system Escherichia coli. The test can be described thus: In vitro inhibitory activity against Escherichia coli (250 UC5). The method, boiled down: as §1

With `CC[C@H]1OC(=O)[C@H](C)C(=O)[C@H](C)[C@@H](O[C@@H]2O[C@H](C)C[C@H](N(C)C)[C@H]2O)[C@](C)(OC)C[C@@H](C)/C(=N\OC2CCCN(CCCC3CCCCC3)C2)[C@H](C)[C@@H](O)[C@]1(C)O` (some centres not stated), the MIC amounted to 0.02 µg/mL (≈ 0.0247 µM) in the test on Streptococcus pneumoniae [1]; 0.15 µg/mL (≈ 0.185 µM) in the test with Streptococcus pneumoniae [2]; 0.15 µg/mL (≈ 0.185 µM) in the test with Staphylococcus aureus [3]; 5 µg/mL (≈ 6.17 µM) against Haemophilus influenzae [4]; 2.5 µg/mL (≈ 3.09 µM) in the test on Staphylococcus aureus [5]; 0.6 µg/mL (≈ 0.741 µM) in the test on Streptococcus pneumoniae [6]. Further, the MIC came out at 1.2 µg/mL (≈ 1.48 µM) with Haemophilus influenzae [7]; 0.04 µg/mL (≈ 0.0494 µM) against Streptococcus pyogenes; 40 µg/mL (≈ 49.4 µM) against Staphylococcus aureus [8]; 5 µg/mL (≈ 6.17 µM) in [9]; 40 µg/mL (≈ 49.4 µM) in the test with Escherichia coli.
Regarding `CC[C@H]1OC(=O)[C@H](C)C(=O)[C@H](C)[C@@H](O[C@@H]2O[C@H](C)C[C@H](N(C)C)[C@H]2O)[C@](C)(OC)C[C@@H](C)/C(=N\OCCN2CCCC2)[C@H](C)[C@@H](O)[C@]1(C)O`, the MIC against Streptococcus pneumoniae [1] worked out at 20 µg/mL (≈ 28.6 µM); against Streptococcus pneumoniae [2], 40 µg/mL (≈ 57.1 µM); in the test on Staphylococcus aureus [3] it was 0.6 µg/mL (≈ 0.857 µM); with Haemophilus influenzae [4], 40 µg/mL (≈ 57.1 µM); in the test on Staphylococcus aureus [5], 2.5 µg/mL (≈ 3.57 µM); in the test on Streptococcus pneumoniae [6], 20 µg/mL (≈ 28.6 µM). The MIC was 20 µg/mL (≈ 28.6 µM) in the test on Haemophilus influenzae [7]; 0.15 µg/mL (≈ 0.214 µM) in the test with Streptococcus pyogenes; 40 µg/mL (≈ 57.1 µM) in the test with Staphylococcus aureus [8]; 0.6 µg/mL (≈ 0.857 µM) in [9]; 40 µg/mL (≈ 57.1 µM) in the test with Escherichia coli.
As to `CC[C@H]1OC(=O)[C@H](C)C(=O)[C@H](C)[C@@H](O[C@@H]2O[C@H](C)C[C@H](N(C)C)[C@H]2O)[C@](C)(OC)C[C@@H](C)C(=O)[C@@H](C)[C@H]2NC(=O)O[C@@]21C`, the MIC against Streptococcus pneumoniae [1] was 0.3 µg/mL (≈ 0.49 µM); against Streptococcus pneumoniae [2] it was 40 µg/mL (≈ 65.3 µM); against Staphylococcus aureus [3] it was 5 µg/mL (≈ 8.16 µM); in the test on Haemophilus influenzae [4] it was 20 µg/mL (≈ 32.6 µM); against Staphylococcus aureus [5], 40 µg/mL (≈ 65.3 µM); with Streptococcus pneumoniae [6] it was 40 µg/mL (≈ 65.3 µM). In addition, the MIC came to 20 µg/mL (≈ 32.6 µM) in the test on Haemophilus influenzae [7]; 2.5 µg/mL (≈ 4.08 µM) against Streptococcus pyogenes; 40 µg/mL (≈ 65.3 µM) with Staphylococcus aureus [8]; 40 µg/mL (≈ 65.3 µM) in test [9]; 40 µg/mL (≈ 65.3 µM) against Escherichia coli.
On to `CC[C@H]1OC(=O)[C@H](C)C(=O)[C@H](C)[C@@H](O[C@@H]2O[C@H](C)C[C@H](N(C)C)[C@H]2O)[C@](C)(OC)C[C@@H](C)/C(=N\OCc2ccccc2)[C@H](C)[C@@H](O)[C@]1(C)O`, for which the MIC was 0.3 µg/mL (≈ 0.433 µM) against Streptococcus pneumoniae [1]; 40 µg/mL (≈ 57.7 µM) in the test on Streptococcus pneumoniae [2]; 2.5 µg/mL (≈ 3.61 µM) in the test with Staphylococcus aureus [3]; 40 µg/mL (≈ 57.7 µM) in the test on Haemophilus influenzae [4]; 40 µg/mL (≈ 57.7 µM) against Staphylococcus aureus [5]; 40 µg/mL (≈ 57.7 µM) against Streptococcus pneumoniae [6]. In addition, the MIC against Haemophilus influenzae [7] worked out at 40 µg/mL (≈ 57.7 µM); with Streptococcus pyogenes, 0.6 µg/mL (≈ 0.866 µM); in the test with Staphylococcus aureus [8], 40 µg/mL (≈ 57.7 µM); in test [9] it was 40 µg/mL (≈ 57.7 µM); against Escherichia coli, 40 µg/mL (≈ 57.7 µM).
As to `CC[C@H]1OC(=O)[C@H](C)C(=O)[C@H](C)[C@@H](O[C@@H]2O[C@H](C)C[C@H](N(C)C)[C@H]2O)[C@](C)(OC)C[C@@H](C)C(=O)[C@H](C)[C@H]2N(CCOCc3ccccc3)C(=O)O[C@]12C`, the MIC in the test with Streptococcus pneumoniae [1] was 0.02 µg/mL (≈ 0.0268 µM); against Streptococcus pneumoniae [2], 0.3 µg/mL (≈ 0.402 µM); against Staphylococcus aureus [3] it was 0.04 µg/mL (≈ 0.0536 µM); with Haemophilus influenzae [4] it was 1.2 µg/mL (≈ 1.61 µM); against Staphylococcus aureus [5], 0.08 µg/mL (≈ 0.107 µM); against Streptococcus pneumoniae [6], 5 µg/mL (≈ 6.69 µM). Moreover, the MIC against Haemophilus influenzae [7] came out at 0.6 µg/mL (≈ 0.803 µM); with Streptococcus pyogenes, 0.02 µg/mL (≈ 0.0268 µM); in the test on Staphylococcus aureus [8], 40 µg/mL (≈ 53.6 µM); in test [9], 0.15 µg/mL (≈ 0.201 µM); with Escherichia coli, 40 µg/mL (≈ 53.6 µM).
On to `CC[C@H]1OC(=O)[C@H](C)C(=O)[C@H](C)[C@@H](O[C@@H]2O[C@H](C)C[C@H](N(C)C)[C@H]2O)[C@](C)(OC)C[C@@H](C)C(=O)[C@H](C)[C@H]2N(NCCCc3cccc(Cl)c3)C(=O)O[C@]12C`, for which the MIC with Streptococcus pneumoniae [1] stood at 0.02 µg/mL (≈ 0.0256 µM); in the test with Streptococcus pneumoniae [2] it was 0.08 µg/mL (≈ 0.103 µM); in the test on Staphylococcus aureus [3] it was 0.04 µg/mL (≈ 0.0513 µM); with Haemophilus influenzae [4] it was 1.2 µg/mL (≈ 1.54 µM); in the test with Staphylococcus aureus [5] it was 0.08 µg/mL (≈ 0.103 µM); in the test on Streptococcus pneumoniae [6], 2.5 µg/mL (≈ 3.2 µM). The MIC was 2.5 µg/mL (≈ 3.2 µM) against Haemophilus influenzae [7]; 0.02 µg/mL (≈ 0.0256 µM) in the test with Streptococcus pyogenes; 40 µg/mL (≈ 51.3 µM) in the test on Staphylococcus aureus [8]; 0.04 µg/mL (≈ 0.0513 µM) in [9]; 40 µg/mL (≈ 51.3 µM) in the test on Escherichia coli.
As for `CCCCCCCCCCN1CCCC(O/N=C2\[C@H](C)C[C@@](C)(OC)[C@H](O[C@@H]3O[C@H](C)C[C@H](N(C)C)[C@H]3O)[C@@H](C)C(=O)[C@@H](C)C(=O)O[C@H](CC)[C@@](C)(O)[C@H](O)[C@H]2C)C1` (some centres not stated), the MIC in the test with Streptococcus pneumoniae [1] was 0.08 µg/mL (≈ 0.0968 µM); against Streptococcus pneumoniae [2], 0.3 µg/mL (≈ 0.363 µM); in the test on Staphylococcus aureus [3], 0.6 µg/mL (≈ 0.726 µM); against Haemophilus influenzae [4], 20 µg/mL (≈ 24.2 µM); in the test on Staphylococcus aureus [5] it was 0.6 µg/mL (≈ 0.726 µM); in the test with Streptococcus pneumoniae [6], 1.2 µg/mL (≈ 1.45 µM). Further, the MIC in the test with Haemophilus influenzae [7] was determined as 5 µg/mL (≈ 6.05 µM); in the test on Streptococcus pyogenes, 0.08 µg/mL (≈ 0.0968 µM); against Staphylococcus aureus [8], 10 µg/mL (≈ 12.1 µM); in [9] it was 0.6 µg/mL (≈ 0.726 µM); in the test with Escherichia coli, 40 µg/mL (≈ 48.4 µM).
